CHRM5 PAM: potentiates acetylcholine response at human M5 receptor. P08912. CHO-K1 hM5, Fluo-8 calcium, ACh EC20 PAM; 0% = ACh EC20, 100% = ACh EC100. activation, % at 3 µM. 360,000 tested, 0.3% active;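 active = activation above the run cutoff, the mean activation of all test compounds plus 3 SD, cut at about 18% in these data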
Target sequence (P08912 whole entry, looked up): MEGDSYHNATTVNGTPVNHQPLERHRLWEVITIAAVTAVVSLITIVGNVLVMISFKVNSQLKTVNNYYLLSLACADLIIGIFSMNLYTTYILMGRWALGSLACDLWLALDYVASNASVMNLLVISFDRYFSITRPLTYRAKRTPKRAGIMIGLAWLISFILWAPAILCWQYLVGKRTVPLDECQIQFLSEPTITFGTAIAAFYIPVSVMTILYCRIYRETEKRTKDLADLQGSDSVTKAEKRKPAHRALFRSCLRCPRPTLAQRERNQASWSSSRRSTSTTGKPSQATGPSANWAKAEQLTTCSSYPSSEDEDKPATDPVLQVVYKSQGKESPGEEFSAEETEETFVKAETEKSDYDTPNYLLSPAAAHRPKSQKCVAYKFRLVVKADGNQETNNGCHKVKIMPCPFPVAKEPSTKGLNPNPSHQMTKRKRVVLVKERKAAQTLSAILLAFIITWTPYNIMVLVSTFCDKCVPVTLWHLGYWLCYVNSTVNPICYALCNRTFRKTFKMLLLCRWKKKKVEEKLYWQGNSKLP
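System – CHO-K1 hM5 cells · Compound – 3 µM, single dose · Incubation – compound preincubation 140 s before EC20 acetylcholine addition · Technique – Fluo-8 calcium fluorescence · Measure – Max/basal fluorescence ratio as % of EC20–EC100 ACh window · Benchmarks – low control EC20 acetylcholine (0%), high control EC100 acetylcholine (100%) · Replication – singlicate, one well per test compound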
M4 antag: CHRM4 antagonism in calcium assay. P08173. CHO-hM4 cells, ACh EC80, Fluo-8 calcium fluorescence. inhibition, % at 3 µM. 360,000 tested, 0.73% active. AID 624125;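 active = inhibition above its plate's cutoff, the mean inhibition of sample wells plus 3 SD, cut at about 27% in these data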
CHRM4 agonist: CHRM4 agonism in calcium assay | P08173 | CHO-K1 hM4/Gqi5, Fluo-8 calcium fluorescence; vehicle 0%, full acetylcholine response 100% | activation, % at 3 µM | 360,000 tested, 0.14% active;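 active = activation above the run mean over all test wells plus 3 SD, cut at about 32% in these data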;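 note: peak over basal fluorescence ratio per well then scaled between controls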
CHRM4 PAM: positive allosteric modulators of human muscarinic M4 receptor; P08173; CHO-K1 hM4/Gqi5, Fluo-8 calcium fluorescence, ACh EC20; 0% = ACh EC20, 100% = maximal ACh; activation, % at 3 µM; 360,000 tested, 0.4% active; AID 624126;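 active = activation above its plate's cutoff, the mean activation of sample wells plus 3 SD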
CHRM5 agonist: agonists of human muscarinic M5 receptor (CHRM5); 360,000 tested, 0.19% active; AID 624037; P08912; activation, % at 3 µM; CHO-K1 hM5 cells, Fluo-8 calcium fluorescence; 0% DMSO wells, 100% maximal acetylcholine response;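 active = activation above the run's mean over test compounds plus 3 SD, cut at about 23% in these data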;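 note: signal is peak over basal fluorescence ratio across the kinetic read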
CHRM5 antagonist: CHRM5 antagonism in calcium assay; inhibition, % at 3 µM; AID 624040; P08912; 360,000 tested, 0.59% active; CHO-hM5 cells, Fluo-8 calcium fluorescence, ACh EC80;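 active = inhibition above a per-plate cutoff, the mean of that plate's test compounds plus 3 SD, cut at about 27% in these data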
Large screens that a line does not name were inactive. Rows were chosen to be rich in hits. Some 1.8% of all compounds tested hit in one or more screens of this group.

COc1ccc(Cl)cc1NC(=O)CSc1sc2c(O)cc(=O)[nH]c2c1C#N	CHRM4 PAM 23
CCCCCC#CCN1CCN(C23CC4CC(CC(C4)C2)C3)CC1	M4 antag 30.0
COC(=O)[C@]12CCCCC=C1N(Cc1ccccc1)C(=O)[C@H](CC(=O)NCC1CCCCC1)C2	none
O=C(COc1ccccc1)Nc1nc2cc3c(cc2s1)OCO3	CHRM5 antagonist 27
Cc1ccc(NC(=O)CSc2nn(-c3ccccc3)c(=S)s2)cc1S(=O)(=O)N(C)C	CHRM5 antagonist 30
O=C(CCN1C(=O)S/C(=C/c2ccc(F)cc2)C1=O)Nc1ccc(O)c(C(=O)O)c1	none
COC(=O)[C@@]12C[C@@H](CC(=O)NCc3ccc(C)o3)C(=O)N(Cc3ccccc3)C1=CCC(C)(C)C2	none
COc1ccc(C(=O)c2[nH]c(N)c(C(=O)NCCc3c[nH]c4ccccc34)c2-c2ccc(OC)c(OC)c2)cc1	none
CC(C)N1CCN(C(=O)c2ccc(NC(=O)c3ccc(Br)o3)cc2)CC1	CHRM5 PAM 20.3
ClC1=CN(C2=NCCC2)CC1	none
O=C(c1[nH]c(C(F)(F)F)nc1-c1ccccc1)N1CCC2(CC1)C(=O)NCN2c1ccccc1	none
CCn1c(/N=C/c2ccccc2O)nc2ccccc21	none
COc1ccc(C(=O)COC(=O)C(CCSC)NS(=O)(=O)c2ccc(Cl)cc2)cc1 (configuration not stated)	M4 antag 27.4
CN1CCC(N(C)CC(O)c2ccccc2)CC1 (configuration not stated)	none
O=C(Nc1ccc(O)c(-c2nc3ccccc3s2)c1)C1=COCCO1	M4 antag 79.1
CC(C)Cc1ccc(C(C)C(=O)Nc2ccc(O)cc2)cc1 (configuration not stated)	M4 antag 34.4, CHRM4 agonist 79.2, CHRM5 agonist 44.0, CHRM5 antagonist 27.2
Cc1ccccc1C(=O)NC1CCN(Cc2nnnn2C(C)(C)C)CC1	none
COc1cccc(CCOC(=O)c2c(-c3ccsc3)oc3c2C(OC(C)=O)CCC3)c1 (configuration not stated)	none
Cc1occc1C(=O)Nc1c(F)c(F)c(F)c(F)c1F	CHRM5 PAM 18
Nc1c(C(=O)c2ccc(Cl)cc2)sc2nc3c(cc12)CCC3	CHRM4 PAM 23.0
CCOC(=O)C1CCN(c2ncnc3c2cnn3-c2ccc(Cl)cc2)CC1	CHRM5 PAM 19
COc1cc(Cc2cc(OC)c(O)c(OC)c2)cc(OC)c1O	none
CC1(C(=O)NS(=O)(=O)c2ccc(C#N)cc2)CCN1C(=O)C1(c2ccccc2)CCCC1 (configuration not stated)	CHRM4 PAM 17.5
COc1ccccc1NC(=O)Nc1nc(C(N)Cc2ccc(Cl)cc2)cs1 (configuration not stated)	M4 antag 34.5, CHRM4 agonist 51.5
Cn1c(/N=C(\N)c2ccccc2)nc2ccccc21	none
COc1ccc(-c2oc3c(c2C#CC(C)(C)O)C(OC)CCC3)cc1 (configuration not stated)	none
COc1ccc2c(c1)C=C(CN1CCN(C3CCCC3)C(CCO)C1)CO2 (configuration not stated)	M4 antag 73
C=CCn1c(=N)n(CC(O)c2ccco2)c2ccccc21 (configuration not stated)	CHRM5 PAM 29, CHRM4 PAM 17
Cc1cc(C)n2c(NCc3ccccc3)c(-c3cc4ccccc4o3)nc2n1	none
COc1ccc2[nH]c3c(N4CCc5ccccc5C4)ncnc3c2c1	none
COc1ccc(C(C)NC(=O)Cc2ccc(Br)cc2)cc1 (configuration not stated)	CHRM4 agonist 37.3
CCOC(=O)C1CCC(CNCc2ccccc2C)CC1 (configuration not stated)	M4 antag 34
Cc1n[nH]c(C)c1N1C(=O)c2cccc3c(N4CCCCCC4)ccc(c23)C1=O	M4 antag 41.5, CHRM4 agonist 84.7, CHRM5 agonist 76.3, CHRM5 antagonist 54.3
O=C(c1ccccc1)c1cc(Cl)ccc1N1C(=O)C=CC1=O	M4 antag 34.5
CC(C)NC(=O)Nc1ccc2c(c1)C(=O)N([C@@H](C)CO)C[C@@H](C)[C@H](CN(C)Cc1ccccc1)OCCCC[C@H](C)O2	none
Cc1cccnc1C(NC(=O)C1CCN(CCCOc2ccc(F)cc2)CC1)c1ccccc1 (configuration not stated)	none
COc1cc(C)ccc1S(=O)(=O)N1CCN(C23CC4CC(CC(C4)C2)C3)CC1	M4 antag 88.6
O=C(NCc1ccccc1)C1=C[C@H](c2coc3ccccc3c2=O)C[C@H](OCCCCO)O1	none
C=CCN1C(=O)C2(OCCCO2)c2cc(CCCC)ccc21	none
CC(=O)N1CCN(C23CC4CC(CC(C4)C2)C3)CC1	none
Cc1cc(C)cc(NC(=O)CSc2nc3[nH]ncc3c(=O)[nH]2)c1	CHRM5 PAM 21.8, CHRM4 PAM 31.2
Cc1nc(C(F)(F)F)ccc1C(=O)N1CCCC(C)(C(=O)O)C1 (configuration not stated)	none
COc1ccc(N2C(=O)CSC2c2ccc(F)c(F)c2)cc1 (configuration not stated)	none
CC(=O)c1ccc(NC(=O)C2CCCN(S(=O)(=O)c3cccc4nonc34)C2)cc1 (configuration not stated)	none
OC[C@@H]1CN(Cc2cccs2)C[C@H](n2cnc3c(NCc4ccco4)ncnc32)O1	none
N#C/C(=C/c1ccc(N2CCOCC2)o1)C(=O)NC1CCCCC1	CHRM5 agonist 30.5
CC[C@@H](C)[C@@H]1CN([C@@H](C)CN2CCC[C@H]2CN2C(N)=NC[C@@H]2Cc2ccccc2)C(=N)N1CCCC1CCCC1	M4 antag 65
CCCC(=O)N/N=C1\CS(=O)(=O)N(C)c2ccsc21	M4 antag 51
COCCN1C(=O)CN(S(C)(=O)=O)CC1(C)C(=O)NC(C)C (configuration not stated)	none
Cc1cccc(C(O)c2ncc(-c3ccc(F)cc3)[nH]2)c1C (configuration not stated)	none
COc1ccc(OC)c(NC(=O)COc2cc(O)c3c(c2)OC(C)(C)CC3=O)c1	none
